ChEMBL document CHEMBL5120910, “Small-Molecule Gankyrin Inhibition as a Therapeutic Strategy for Breast and Lung Cancer” (J Med Chem, 2022)
Active and inactive are the calls of the source. The calls are words filed in the database; no cut-off is given here.

Experiments:
MDA-MB-231 [1] = assay: Antiproliferative activity against human MDA-MB-231 cells assessed as cell growth inhibition measured after 72 hrs by MTT assay; type: functional, cell-based; conditions: MDA-MB-231, 72 h
Procedure, shortened: (§1)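 Cells seeded at 2.5 × 10^4 cells/well, allowed 24 h before dosing, then exposed to increasing concentrations (0.5% DMSO final) for 72 h at 37 °C, 5% CO2. MTT added at 1 mg/mL final in complete media for 2 h, formazan dissolved in DMSO, absorbance read at 570 nm. 6–8 repeats per treatment; IC50 from concentration–response fit.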

A549 = assay: Antiproliferative activity against human A549 cells assessed as cell growth inhibition measured after 72 hrs by MTT assay; type: functional, cell-based; conditions: A549, 72 h; procedure, shortened: as §1
MDA-MB-231 [2] = assay: Antitumor activity in human MDA-MB-231 cells cultured as 3D spheroids assessed as fold decrease in spheroid volume at 2.30 uM measured up to 15 days by inverted microscopic analysis; type: functional; conditions: dose 2.3 µM; time <= 15 day
Procedure, shortened: (§2)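 Spheroids formed from 2000 cells/well in ultra-low attachment U-bottom wells over 3 days, then given a single dose on day 3. Half the media was replenished every 3 days. Transmitted-light images were taken through day 15, and spheroid volume was computed from images and expressed as fold-difference. Mean ± SD, n = 8; unpaired t-test.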

MDA-MB-231 [3] = assay: Antitumor activity against human MDA-MB-231 cells tumor spheroids assessed as decrease in live cells by measuring green fluorescence intensity at 1.15 to 2.30 uM measured at 15 days by calcein AM staining based fluorescence microscopic analysis; type: functional, cell-based; conditions: dose 1.15-2.3 µM, time 15.0 day
Procedure, shortened: (§3)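 Live/dead staining of 3D spheroids at day 15 after single-dose treatment: media replaced by kit reagent with calcein AM (live, green) and EthD-III (dead, red), 30 min in dark at room temperature, imaged at 4X by fluorescence microscopy. Mean ± SD, n = 4; unpaired Student's t-test.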

MDA-MB-231 [4] = assay: Inhibition of gankyrin-proteasome protein-protein interaction in human MDA-MB-231 cells assessed as increase in Rb level at 0.30 to 2.50 uM measured after 48 hrs by Western blotting analysis; type: cell-based; conditions: dose 0.3-2.5 µM
Procedure, shortened: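 Cells in 10 cm dishes treated with varying concentrations (0.5% DMSO final) or DMSO only for 48 h. Lysed in RIPA with protease/phosphatase inhibitors on ice for 60 min. 15 μg protein resolved under reducing conditions, transferred to PVDF, and probed for p53, phospho-p53 S6/S15, Rb, gankyrin and cyclophilin. Detection by HRP-secondary ECL.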

[5] = Metabolic stability in human liver microsomes assessed as compound remaining preincubated for 10 mins followed by NADPH addition measured after 60 mins by HPLC analysis; type: ADME, Microsome; conditions: read-out: Stability
MDA-MB-231 [6] = assay: Antitumor activity against human MDA-MB-231 cells tumor spheroids assessed as increase in dead cells by measuring red fluorescence intensity at 1.15 to 2.30 uM measured at 15 days by EthD-III staining based fluorescence microscopic analysis; type: functional, cell-based; conditions: dose 1.15-2.3 µM, time 15.0 day; procedure, shortened: as §3
MDA-MB-231 [7] = assay: Inhibition of colony formation in human MDA-MB-231 cells at 1.15 uM incubated for 48 hrs followed by replacement of fresh media every alternative day measured after 7 days by crystal violet staining based clonogenic assay relative to control; values are per cent of control; conditions: MDA-MB-231, 216 h
[8] = target: T1, 26S proteasome non-ATPase regulatory subunit 10 (Homo sapiens) (UniProt O75832); assay: Binding affinity to gankyrin (unknown origin) expressed in Escherichia coli BL21 (DE3) expression system assessed as decrease in thermal denaturation at 1.5 uM measured at 5 to 90 degreeC by circular dichroism spectropolarimeter analysis
T1 sequence (whole entry): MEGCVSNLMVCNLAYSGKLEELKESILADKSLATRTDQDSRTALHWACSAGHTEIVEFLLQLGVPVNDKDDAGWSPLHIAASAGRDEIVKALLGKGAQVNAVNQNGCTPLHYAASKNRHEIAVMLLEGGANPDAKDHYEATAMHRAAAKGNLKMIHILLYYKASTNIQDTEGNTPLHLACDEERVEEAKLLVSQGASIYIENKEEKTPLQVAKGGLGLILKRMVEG
Procedure, shortened: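 Recombinant His-tagged gankyrin expressed in E. coli BL21(DE3) Codon+RIL (IPTG 1 mM, 25 °C, ~5 h) and purified by Ni2+-IMAC. Thermal denaturation followed by CD at 217 nm over 5–90 °C with compound at 1.5 μM.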

[9] = Antiproliferative activity against human HuH-6 cells assessed as cell growth inhibition measured after 72 hrs by MTT assay; type: functional, cell-based; conditions: HuH-6, 72 h; procedure, shortened: as §1
[10] = target: T1, 26S proteasome non-ATPase regulatory subunit 10 (Homo sapiens); assay: Binding affinity to gankyrin (unknown origin) expressed in Escherichia coli BL21 (DE3) expression system assessed as formation of white precipitation of the compound at 1.5 uM
[11] = Cytotoxicity against HEK293 cells assessed as cell growth inhibition measured after 72 hrs by MTT assay; type: toxicity, cell-based; conditions: human; procedure, shortened: as §1
MDA-MB-231 [12] = assay: Antitumor activity in human MDA-MB-231 cells cultured as 3D spheroids assessed as fold decrease in spheroid volume at 1.15 uM measured up to 15 days by inverted microscopic analysis; type: functional; conditions: time <= 15 day; procedure, shortened: as §2
[13] = target: T1, 26S proteasome non-ATPase regulatory subunit 10 (Homo sapiens); assay: Binding affinity to gankyrin (unknown origin) assessed as change in melting temperature at 300 uM by SYPRO orange staining based thermal shift assay

SMILES | IC50 (MDA-MB-231 [1]) [µM] | IC50 (A549) [µM] | further results
COC(=O)c1ccc(-n2nncc2CCCOS(=O)(=O)c2ccc(C)cc2)cc1 | 58.1 | > 100 | –
COC(=O)c1ccc(-n2cc(CCCC(=O)Nc3ccc(C)cc3)nn2)cc1 | 9.7 | 75.7 | –
COC(=O)c1ccc(-n2cc(CCCC(=S)Nc3ccc(C)cc3)nn2)cc1 | 8.1 | 7.9 | –
COC(=O)c1ccc(-n2cc(CCCNc3ccc(C)cc3)nn2)cc1 | 33 | > 100 | –
Cc1ccc(NC(=O)CCCn2cc(-c3ccc(C(F)(F)F)cc3)nn2)cc1 | 2.3 | 25 | fold change (FC) (MDA-MB-231 [2]): 3.1; Activity (MDA-MB-231 [3]): Active; Activity (MDA-MB-231 [4]): Active; remaining at 1 h [5]: 84%; Activity (MDA-MB-231 [6]): Active; growth, % of control at 1.15 µM (MDA-MB-231 [7]): 75.3%; Activity [8]: Active; IC50 [9]: 3.1 µM; Activity [10]: Active; IC50 at 72 h [11]: > 100 µM; fold change (FC) (MDA-MB-231 [12]): 2.6; Activity [13]: Active
COC(=O)c1ccc(-n2cc(CCCc3nnc(-c4ccc(C)cc4)o3)nn2)cc1 | 21.5 | 65.1 | –
COC(=O)c1ccc(-c2cn(CCCC(=S)Nc3ccc(-c4ccccc4)cc3)nn2)cc1 | > 100 | 42.3 | –
COC(=O)c1ccc(-n2cc(CCCOc3ccc(C)cc3)nn2)cc1 | 14.2 | > 100 | –
Cc1ccc(S(=O)(=O)OCCCc2cn(-c3ccc(C(F)(F)F)cc3)nn2)cc1 | > 100 | > 100 | –
COC(=O)c1ccc(-n2cc(CCCC(=O)Oc3ccc(C)cc3)nn2)cc1 | 55.1 | > 100 | –
COC(=O)c1ccc(-n2cc(CCCOC(=O)c3ccc(C)cc3)nn2)cc1 | > 100 | > 100 | –
COC(=O)c1ccc(-n2cc(CCCC(=O)NS(=O)(=O)c3ccc(C)cc3)nn2)cc1 | > 100 | > 100 | –
COC(=O)c1ccc(-c2nnc(CCCOS(=O)(=O)c3ccc(C)cc3)[nH]2)cc1 | > 100 | > 100 | –
COC(=O)c1ccc(-c2nnn(CCCOS(=O)(=O)c3ccc(C)cc3)n2)cc1 | > 100 | > 100 | –
